Data taken from ChEMBL document CHEMBL3868592, “Analogues of Marine Guanidine Alkaloids Are in Vitro Effective against Trypanosoma cruzi and Selectively Eliminate Leishmania (L.) infantum Intracellular Amastigotes” (J Nat Prod, 2016).
Activity calls are given as the source filed them. The calls are words filed in the database; no cut-off is given here.

What was measured:
Leishmania infantum [1] = assay: Induction of ROS generation in Leishmania infantum MHOM/BR/1972/LD promastigote form at 57 uM incubated for […] by H2DCF-DA probe based fluorimetric assay relative to sodium azide; assay type: functional
How it was run: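 Promastigotes (2 × 10^6/well) washed in HBSS and exposed to compound for 60 min, then loaded with 5 μM H2DCFDA for 15 min. Fluorescence read at ex 485/em 520 nm. Sodium azide (10 mM) served as positive control. Controls were compound background fluorescence, DMSO, untreated promastigotes and cell-free medium. Run in triplicate.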

[2] = Selectivity index, ratio of CC50 for mouse NCTC-929 cells to IC50 for Leishmania infantum MHOM/BR/1972/LD amastigote forms infected in BALB/c mouse macrophages; assay type: functional
Peritoneal macrophage [3] = assay: Antiinflammatory activity in BALB/c mouse peritoneal macrophages co-cultivated with splenocytes assessed as decrease in INF-gamma release at 30 uM after 48 hrs by flow cytometric analysis; assay type: functional
How it was run: (§1)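 Peritoneal macrophages from BALB/c mice seeded at 1.5×10^5 cells/well; after 24 h, infected where applicable with L. infantum spleen-derived amastigotes at 1:10 (macrophage:amastigote). After 24 h, cocultured where applicable with splenocytes at 6:1. Compound added for 48 h. Supernatant cytokines quantified with an inflammatory cytometric bead array by flow cytometry. Sham-treated infected macrophages served as reference.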

Peritoneal macrophage [4] = assay: Antiinflammatory activity in BALB/c mouse peritoneal macrophages infected with Leishmania infantum MHOM/BR/1972/LD amastigote form assessed as decrease in INF-gamma release at 30 uM after 48 hrs by flow cytometric analysis; assay type: functional; how it was run: as §1
Trypanosoma cruzi = assay: Antitrypanosomal activity against Trypanosoma cruzi Y trypomastigote forms infected in monkey LLC-MK2 cells assessed as reduction in parasite viability after 24 hrs by resazurin assay; assay type: functional, cell-based; conditions: LLC-MK2, 24 h
How it was run: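 Y-strain trypomastigotes from LLC-MK2 cultures seeded at 1×10^6/well in RPMI-1640. Compounds up to 150 μM, 24 h at 37 °C, 5% CO2. Viability by resazurin (0.011% in PBS), read at 570 nm against drug-free and cell-free wells; 0.5% DMSO control. IC50 by sigmoidal dose-response curve fitting.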

Peritoneal macrophage [5] = assay: Antiinflammatory activity in BALB/c mouse peritoneal macrophages infected with Leishmania infantum MHOM/BR/1972/LD amastigote form cocultivated with splenocytes assessed as decrease in INF-gamma release at 30 uM after 48 hrs by flow cytometric analysis; assay type: functional; how it was run: as §1
Leishmania infantum [6] = assay: Antileishmanial activity against Leishmania infantum MHOM/BR/1972/LD promastigote forms […] assessed as reduction in parasite viability after 48 hrs by MTT assay; assay type: functional
How it was run: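 Late-growth-phase promastigotes (passage 5) seeded at 1×10^6/well in M-199. Compounds dissolved in DMSO, tested up to 100 μM, 48 h at 24 °C. Viability by MTT, OD 570 nm, against drug-free (100%) and cell-free blank wells; 0.5% DMSO control. IC50 from sigmoidal dose-response curves; ≥2 independent assays.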

[7] = Cytotoxicity against mouse NCTC-929 cells assessed as decrease in cell viability after 48 hrs by MTT assay; assay type: toxicity
How it was run: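 NCTC clone 929 murine cells seeded at 6×10^4/well. Compound up to 150 μM for 48 h at 37 °C, 5% CO2. Viability read by MTT. CC50 from sigmoidal dose-response; mean of at least two independent experiments.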

Leishmania infantum [8] = assay: Induction of plasma membrane permeability in Leishmania infantum MHOM/BR/1972/LD promastigote form assessed as increase in fluorescence intensity at 57 uM measured every 20 mins for 60 mins by SYTOX green dye based fluorimetric assay relative to control; assay type: functional
How it was run: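 Late-growth-phase promastigotes (passage 7) washed in PBS, seeded at 2×10^6/well and loaded with 1 μM SYTOX Green for 15 min at 24 °C. Compound added; fluorescence (ex 485/em 520 nm) read every 20 min over 60 min. 0.1% Triton X-100 defined maximal permeabilization. Background, DMSO, untreated and cell-free controls included. Triplicates.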

Peritoneal macrophage [9] = assay: Antiinflammatory activity in BALB/c mouse peritoneal macrophages infected with Leishmania infantum MHOM/BR/1972/LD amastigote form assessed as decrease in MCP-1 release at 30 uM after 48 hrs by flow cytometric analysis; assay type: functional; how it was run: as §1
Peritoneal macrophage [10] = assay: Antiinflammatory activity in BALB/c mouse peritoneal macrophages infected with Leishmania infantum MHOM/BR/1972/LD amastigote form cocultivated with splenocytes assessed as decrease in MCP-1 release at 30 uM after 48 hrs by flow cytometric analysis; assay type: functional; how it was run: as §1
Splenocyte = assay: Antiinflammatory activity in splenocytes (unknown origin) assessed as decrease in MCP1 release at 30 uM after 48 hrs by flow cytometric analysis; assay type: functional, cell-based
Leishmania infantum [11] = assay: Antileishmanial activity against Leishmania infantum MHOM/BR/1972/LD amastigote forms infected in BALB/c mouse peritoneal macrophages assessed as reduction in parasite viability after 120 hrs by giemsa staining based light microscopy; assay type: functional
How it was run: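 BALB/c peritoneal macrophages seeded at 1×10^5/well for 24 h, then infected with hamster spleen-derived amastigotes (1:10 macrophage:amastigote, 24 h, 37 °C, 5% CO2). Compound exposure for 120 h, highest 100 μM. Cells MeOH-fixed and Giemsa-stained; infected macrophages counted out of 400 cells. IC50 from sigmoidal dose-response; at least two independent assays.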

Peritoneal macrophage [12] = assay: Antiinflammatory activity in BALB/c mouse peritoneal macrophages co-cultivated with splenocytes assessed as decrease in MCP-1 release at 30 uM after 48 hrs by flow cytometric analysis; assay type: functional; how it was run: as §1
Peritoneal macrophage [13] = assay: Antiinflammatory activity in BALB/c mouse peritoneal macrophages assessed as decrease in INF-gamma release at 30 uM after 48 hrs by flow cytometric analysis; assay type: functional; how it was run: as §1
Leishmania infantum [14] = assay: Induction of mitochondrial membrane potential loss in Leishmania infantum MHOM/BR/1972/LD promastigote form at 57 uM incubated for 60 mins by rhodamine-123 dye based fluorimetric assay; assay type: functional
How it was run: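 Promastigotes (2×10^6/mL) in HBSS-glucose exposed to compound for 60 min at 25 °C. Rhodamine-123 (0.3 μg/mL) then added, cells washed and resuspended in HBSS-Glc, and fluorescence read at ex 485/em 520 nm. Sodium azide 10 mM as positive control; background, DMSO and untreated controls included. Triplicates.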

[15] = Selectivity index, ratio of CC50 for mouse NCTC-929 cells to IC50 for Trypanosoma cruzi Y trypomastigote form infected in monkey LLC-MK2 cells; assay type: functional
Peritoneal macrophage [16] = assay: Antiinflammatory activity in BALB/c mouse peritoneal macrophages assessed as decrease in MCP-1 release at 30 uM after 48 hrs by flow cytometric analysis; assay type: functional; how it was run: as §1

C[C@@H]1C[C@@H]2CC[C@@H]3C[C@H](CCCCOCc4ccccc4)NC(=[NH+]1)N32.F[B-](F)(F)F
fold change (FC) (Leishmania infantum [1]): 3
Ratio CC50/IC50 [2]: 25
Activity (Peritoneal macrophage [3]): Active
Activity (Peritoneal macrophage [4]): Active
IC50 (Trypanosoma cruzi): 41 µM
Activity (Peritoneal macrophage [5]): Active
IC50 (Leishmania infantum [6]): 57 µM
CC50 at 48 h [7]: 138 µM
Activity (Leishmania infantum [8]): 25%
Activity (Peritoneal macrophage [9]): Active
Activity (Peritoneal macrophage [10]): Active
Activity (Splenocyte): Active
IC50 (Leishmania infantum [11]): 5 µM
Activity (Peritoneal macrophage [12]): Active
Activity (Peritoneal macrophage [13]): Active
Activity (Leishmania infantum [14]): 70%
Ratio CC50/IC50 [15]: 3
Activity (Peritoneal macrophage [16]): Active
